# Results gathered from unrelated publications.
# Lines come from different studies, so protocols differ.
# Read-out: metabolic stability
# Host: human
# Medium: liver microsomes
Structure (SMILES),setting,compound remaining [%]
CC[C@H](NC(=O)[C@H](CS(=O)(=O)CC1CC1)N[C@@H](c1ccc(F)cc1)C(F)(F)F)C(=O)C(=O)NC1CC1,1 h,93
CC(C)NCC(O)COc1cccc2ccccc12 (centres unmarked),"1 µM, 30 min",63
O=C(CCCO)N1N=C(c2c(-c3ccc(Cl)cc3)c3ccccc3[nH]c2=O)CC1c1ccc(Cl)cc1 (centres unmarked),"1 µM, 20 min, pH 7.4",31
Cc1cn(-c2ccc(-c3csc(Nc4c5c(nn4C)CCCC5)n3)cc2)cn1,"1 µM, 30 min",55
Nc1nc(-c2ccc(NC(=O)Nc3cccc(-c4c[nH]c(N)n4)c3F)cc2F)c[nH]1,"5 µM, 1 h, pH 7.4",> 80
CS(=O)(=O)c1ccc(-c2cnc(N)c(-c3ccc(C(F)(F)F)nc3)c2)cc1,"1 µM, 30 min",92
Nc1nc(-c2cccc(NC(=O)Nc3cccc(-c4c[nH]c(N)n4)c3)c2)c[nH]1,"5 µM, 1 h, pH 7.4",> 80
O=C(Nc1ccc(S(=O)(=O)N2CCC(Cl)CC2)cc1)c1ccc([N+](=O)[O-])o1,"1 µM, 1 h, pH 7.4",0.49
